The text below walks through data of publication PMC3654042 (Environmental toxicology, 2012).

Entries after “also recorded” stand apart in the source; their conditions may differ. Like-named read-outs stand apart in the source and are kept apart here. Bounds are passed on as bounds.

In general, Ki refers to the equilibrium dissociation constant of an inhibitor or competing ligand from its target. Read a low Ki as a stronger hold on the target. As a reminder, the IC50 is the concentration needed to halve the response being measured.

In assay [1] the target is T1, purified porcine liver PMPMEase (Sus scrofa, UniProt Q29550).
T1 sequence (Q29550 19-566): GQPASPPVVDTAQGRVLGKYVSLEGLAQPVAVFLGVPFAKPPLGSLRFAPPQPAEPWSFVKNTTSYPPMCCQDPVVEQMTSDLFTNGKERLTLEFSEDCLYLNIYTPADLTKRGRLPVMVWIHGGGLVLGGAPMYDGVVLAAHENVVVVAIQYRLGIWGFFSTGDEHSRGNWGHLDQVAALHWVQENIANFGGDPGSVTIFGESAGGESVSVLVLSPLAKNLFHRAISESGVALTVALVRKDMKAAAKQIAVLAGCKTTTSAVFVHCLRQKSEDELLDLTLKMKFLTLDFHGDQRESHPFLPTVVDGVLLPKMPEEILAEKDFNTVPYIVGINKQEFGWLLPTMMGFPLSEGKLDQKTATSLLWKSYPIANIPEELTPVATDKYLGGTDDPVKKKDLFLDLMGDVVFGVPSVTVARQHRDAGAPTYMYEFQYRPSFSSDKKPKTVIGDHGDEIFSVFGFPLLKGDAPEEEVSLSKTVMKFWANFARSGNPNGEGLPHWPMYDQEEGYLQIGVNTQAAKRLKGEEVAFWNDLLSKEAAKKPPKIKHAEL
Nature of the assay: Inhibition of purified porcine liver PMPMEase. It is filed as biochemical. Conditions: for residual enzyme activity (suppressed to) / inhibition of PMPMEase: fragrance 1 mM, PMPMEase 5 µg, 1 mM RD-PNB, 1 h; for residual enzyme activity (suppressed to): % of uninhibited control. An outline of the steps: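 Single-concentration screen: test compound 1 mM in DMSO was incubated with 5 µg purified pig liver PMPMEase and 1 mM RD-PNB substrate for 1 h in 100 mM Tris–HCl, pH 7.4, at 37°C. Stopped with methanol, chilled on ice, and centrifuged at 5000 × g for 5 min. Residual activity was measured by reversed-phase HPLC of the supernatant, as % of uninhibited control, N = 3.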

Assay [2] has as its system human neuroblastoma SH-SY5Y cells. As to the kind of experiment: Apoptosis assay. Conditions: 0–10 µM, serum-free medium. It counts as cell-based. The method in brief:
(§1)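 Treatment at 0–10 µM in serum-free medium at 37°C in 5% CO2/95% humidified air, one addition per well. Exposure is 24 h per methods and 48 h per figure legend. A549 were seeded at 2 × 10^5 per well and SH-SY5Y at 3 × 10^5 per well in 24-well plates. Stained in the dark with EB/AO 10 µg/mL for 15 min and viewed at 400× with 480/30 nm excitation. Green nuclei were scored live, condensed or fragmented orange chromatin apoptotic, and normal orange nuclei necrotic.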

Assay [3] relates to human lung cancer A549 cells. As to the kind of experiment: Apoptosis assay. It counts as cell-based. Conditions: 0–10 µM, serum-free medium. The method in brief:
as §1

In assay [4] the test system is human lung cancer A549 cells. Nature of the assay: Cell viability. It is filed as cell-based. Conditions: for cell degeneration: A549 cells, 1–200 µM, 48 h. The method in brief: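 A549 cells grown in DMEM/F12 with 10% heat-inactivated FBS and penicillin/streptomycin at 37°C, 5% CO2, trypsinized at 80–90% confluence, and seeded in 96-well plates. Treated with test compound (1–200 µM, acetone vehicle, 1% final) in serum-free RPMI 1640/F12, with the same dose re-added at 24 h, for 48 h. Resazurin (0.05%) added for 2 h in the dark at room temperature. Fluorescence read at ex 560/em 590 nm and expressed as % of untreated control, mean ± SEM, N = 4.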

Assay [5] concerns human neuroblastoma SH-SY5Y cells. As to the kind of experiment: Cell viability. It is filed as cell-based. Conditions: for cell degeneration: SH-SY5Y cells, 1–200 µM, 48 h. An outline of the steps:
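SH-SY5Y neuroblastoma cells grown in DMEM/F12 with 10% heat-inactivated FBS and penicillin/streptomycin at 37°C, 5% CO2, trypsinized at 80–90% confluence, and plated in 96-well plates. Exposed in serum-free DMEM/F12 to test compound (1–200 µM, acetone vehicle, 1% final), re-dosed identically at 24 h, for 48 h. Resazurin (0.05%) added for 2 h in the dark at room temperature. Fluorescence read at ex 560/em 590 nm as % of untreated control, mean ± SEM, N = 4.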

Setting [6] is: purified porcine liver PMPMEase, RD-PNB substrate.

With `CCCCCCCCC1CCC(=O)O1` (stereo not drawn) [Dodecalactone, γ-dodecalactone], the “residual enzyme activity (suppressed to)” value in assay [1] is listed as “less than 25%”. The same molecule gave a Ki in assay [1] (setting [6]) of 12 µM.
The molecule `CC1COCc2cc3c(cc21)C(C)(C)C(C)C3(C)C` (stereo not drawn) [Galaxolide] had a Ki in assay [1] of 11 µM. For the same molecule, the “residual enzyme activity (suppressed to)” value in assay [1] is reported as “less than 25%”. Also, the “apoptosis (AO/EB staining, words)” value in assay [2] and in assay [3] was “induced apoptosis” each time. For the same molecule, the “cell degeneration” value in assay [4] and in assay [5] was “significant degeneration” in each case. The EC50 in assay [4] (Homo sapiens, A549, read-out: EC50 cell degeneration) was 58 µM; in assay [5] (Homo sapiens, SH-SY5Y, read-out: EC50 cell degeneration), 26 µM.
For the molecule `CCCCC=O` [Pentanal, pentanal], in assay [1], the Ki worked out at 173 µM, the “inhibition of PMPMEase” value is on record as 60% and the “residual enzyme activity (suppressed to)” value is given as “less than 25%”. Moreover, in assay [1] (IC50, purified porcine liver PMPMEase, value as worded in text), the IC50 is more than 1000 µM.
Turning to `CC(=O)c1cc2c(cc1C)C(C)(C)C(C)CC2(C)C` (stereo not drawn) [Tonalide], the “residual enzyme activity (suppressed to)” value in assay [1] is reported as “less than 25%”. Further, the Ki in assay [1] (setting [6]) came to 14 µM. Further, the “apoptosis (AO/EB staining, words)” value in assay [2] and in assay [3] was “apoptosis was observed in a concentration-dependent manner; also recorded: induced apoptosis” in each case. In addition, the “cell degeneration” value in assay [4] and in assay [5] was “significant degeneration” throughout. In assay [4] (read-out: EC50 cell degeneration, lung cancer A549 cells, resazurin reduction), the EC50 is 14 µM.
Take `CC1=C(C=O)C(C)(C)CCC1` [β-Cyclocitral, β-cyclocitral]: in assay [1], the “residual enzyme activity (suppressed to)” value is listed as “less than 25%”. Besides, the Ki in assay [1] (setting [6]) was found to be 4 µM.
Turning to `CCCCC1CCCCC(=O)O1` (stereo not drawn) [ε-decalactone], in assay [1], the “inhibition of PMPMEase” value is reported as 30% and the “residual enzyme activity (suppressed to)” value was “less than 25%”.
As for `O=C1CCCCCCCCCCCCCCO1` [ω-Pentadecalactone, ω-pentadecalactone], the “residual enzyme activity (suppressed to)” value in assay [1] is “less than 25%”. Further, in assay [1] (setting [6]), the Ki turned out to be 46 µM.
